Measured values published in ChEMBL document CHEMBL1125493, “HIV-1 neutralization and tumor cell proliferation inhibition in vitro by simplified analogues of pyrido[4,3,2-mn]thiazolo[5,4-b]acridine marine alkaloids” (J Med Chem, 1992).

Columns and labels:
MCF7 [1] = test: […] breast tumor cell proliferation inhibition by the compound in vitro at a concentration of 1.5 uM.; assay type: functional, Homo sapiens
Outline: (§1)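 Breast tumor cells treated with specified compound concentrations in RPMI-1640 in 1% agar with 5% FBS for 1 week. Viability compared with a control given distilled water in place of drug; 5-fluorouracil as standard cytotoxic drug. Reported as concentration-dependent cell survival.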

[2] = Calu3 lung tumor cell proliferation inhibition by the compound in vitro at a concentration of 1.5 uM.; assay type: functional, Homo sapiens
Outline: (§2)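 Tumor cells grown in RPMI-1640 in 1% agar with 5% fetal bovine serum, exposed to the specified concentrations for 1 week. Viability was assessed against a control given distilled water in place of drug. 5-Fluorouracil served as the positive cytotoxic standard. Results are reported as concentration-dependent cell survival.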

MT4 [3] = test: Cytotoxic effect in cultured MT-4 lymphocytes at a concentration of 2 ug/mL (0.0076 uM/mL).; assay type: functional, Homo sapiens
Outline: (§3)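 MT-4 cells at 5 × 10^4 cells/well, 1 mL total, cultured with compound diluted in RPMI 1640 with 10% FBS, 10 mM HEPES, penicillin/streptomycin and 2 mM glutamine, at 37 °C under 5% CO2. Viability was scored by trypan blue exclusion on days 4 and 7, in triplicate, as % viable cells.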

COLO 320DM [4] = test: COLO 320DM colon tumor cell proliferation inhibition by the compound in vitro at a concentration of 1.5 uM.; assay type: functional, Homo sapiens; outline: as §2
COLO 320DM [5] = test: COLO 320DM colon tumor cell proliferation inhibition by the compound in vitro at a concentration of 0.15 uM.; assay type: functional, Homo sapiens; outline: as §2
MCF7 [6] = test: […] breast tumor cell proliferation inhibition by the compound in vitro at a concentration of 0.015 uM.; assay type: functional, Homo sapiens; outline: as §1
MCF7 [7] = test: […] breast tumor cell proliferation inhibition by the compound in vitro at a concentration of 0.15 uM.; assay type: functional, Homo sapiens; outline: as §1
[8] = system: Human immunodeficiency virus 1; test: Inhibitory effect against HIV-1 induced cytopathic effects(HIV-1 neutralization) in MT-4 lymphocytes at a concentration of 10 ug/mL (0.0375 uM/mL).; assay type: functional
Outline: (§4)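 HIV-1 Molt IIIB (~2 × 10^4 TCID50 in 100 μL) preincubated 1 h at 37 °C with a single compound dose, then added to MT-4 cells (5 × 10^5 cells/well, 1 mL). Cultured at 37 °C, 5% CO2. Viable cells counted by trypan blue exclusion on days 4 and 7. Triplicates; % viable cells. Controls: infected cells (positive), uninfected cells (negative).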

COLO 320DM [9] = test: COLO 320DM colon tumor cell proliferation inhibition by the compound in vitro at a concentration of 0.015 uM.; assay type: functional, Homo sapiens; outline: as §2
MT4 [10] = test: Cytotoxic effect in cultured MT-4 lymphocytes at a concentration of 10 ug/mL (0.0375 uM/mL).; assay type: functional, Homo sapiens; outline: as §3
MT4 [11] = test: Cytotoxic effect in cultured MT-4 lymphocytes at a concentration of 100 ug/mL (0.3750 uM/mL).; assay type: functional, Homo sapiens; outline: as §3
[12] = Calu3 lung tumor cell proliferation inhibition by the compound in vitro at a concentration of 0.015 uM.; assay type: functional, Homo sapiens; outline: as §2
[13] = system: Human immunodeficiency virus 1; test: Inhibitory effect against HIV-1 in human peripheral blood monocyte cells(PBMC) (EC50-22.6 ug/mL); assay type: functional, organism-based
[14] = Calu3 lung tumor cell proliferation inhibition by the compound in vitro at a concentration of 0.15 uM.; assay type: functional, Homo sapiens; outline: as §2
MT4 [15] = test: Cytotoxic effect in cultured MT-4 lymphocytes at a concentration of 100 ug/mL (0.3500 uM/mL).; assay type: functional, Homo sapiens; outline: as §3
[16] = system: Human immunodeficiency virus 1; test: Inhibitory effect against HIV-1 induced cytopathic effects(HIV-1 neutralization) in MT-4 lymphocytes at a concentration of 100 ug/mL (0.3500 uM/mL).; assay type: functional; outline: as §4
MT4 [17] = test: Cytotoxic effect in cultured MT-4 lymphocytes at a concentration of 10 ug/mL (0.0350 uM/mL).; assay type: functional, Homo sapiens; outline: as §3
MT4 [18] = test: Cytotoxic effect in cultured MT-4 lymphocytes at a concentration of 2 ug/mL (0.0070 uM/mL).; assay type: functional, Homo sapiens; outline: as §3
[19] = system: Human immunodeficiency virus 1; test: Inhibitory effect against HIV-1 in human peripheral blood monocyte cells(PBMC) (EC50 ->7.44 ug/mL); assay type: functional, organism-based

SMILES	Viability (MCF7 [1])	Viability [2]	Viability (MT4 [3])	Viability (COLO 320DM [4])	Viability (COLO 320DM [5])	Viability (MCF7 [6])	Viability (MCF7 [7])	Viability [8]	Viability (COLO 320DM [9])	Viability (MT4 [10])	Viability (MT4 [11])	Viability [12]	EC50 [13]	Viability [14]	Viability (MT4 [15])	Viability [16]	Viability (MT4 [17])	Viability (MT4 [18])	EC50 [19]
Cc1nc2cc3nc4ccccc4c(O)c3cc2s1.Cl	0%	0%	91.9%	0%	49%	91%	38%	19.4%	117%	87.2%	74.3%	98%	84.6 µM	36%					
Cc1nc2cc(Nc3ccccc3C(=O)[O-])ccc2s1.[Na+]															93.3%	18.2%	92.6%	87.5%	26 µM
